Key:
Brassica rapa = test: Toxicity against Brassica rapa assessed as plant growth inhibition at 100 ppm relative to untreated control; type: organism-based; settings: in vivo
Summary of the method: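 Seedlings held three days at 27°C in darkness, then radicle and hypocotyl lengths measured. Growth inhibition (%) calculated for each organ against control. Each experiment run three times.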

[Sclerotium] delphinii = Antifungal activity against Sclerotium delphinii assessed as fungal growth inhibition at 100 ppm relative to untreated control; type: functional; settings: Agroathelia delphinii; read-out: GI
Summary of the method: (§1)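 Fungus precultured on potato dextrose agar (1.5% agar) for four days at 27°C before testing. Compounds tested at 100 ppm in triplicate. Growth inhibition (%) relative to untreated control.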

Rhizoctonia solani = test: Antifungal activity against Rhizoctonia solani assessed as fungal growth inhibition at 100 ppm relative to untreated control; type: functional; settings: read-out: GI; summary of the method: as §1

| SMILES | growth inhibition (GI) (Brassica rapa) | inhibition of growth at 100 ppm ([Sclerotium] delphinii) [%] | inhibition of growth at 100 ppm (Rhizoctonia solani) [%] |
| --- | --- | --- | --- |
| Cc1cc(OC(=O)/C=C/c2ccc(F)cc2)cc(=O)o1 | > 50% | 30 | 70 |
| Cc1cc(OC(=O)/C=C/c2ccc(Cl)cc2)cc(=O)o1 | > 60% | 30 | > 60 |
| Cc1cc(OC(=O)/C=C/c2ccccc2F)cc(=O)o1 | 30% | > 40 | 60 |
| Cc1cc(OC(=O)/C=C/c2cccc(F)c2)cc(=O)o1 | > 50% | 30 | > 60 |
| Cc1cc(OC(=O)/C=C/c2ccc(C(C)C)cc2)cc(=O)o1 | 20% | ≤ 50 | 80 |
| Cc1cc(OC(=O)/C=C/c2ccccc2Cl)cc(=O)o1 | 20% | 20 | 60 |
| Cc1cc(OC(=O)/C=C/c2cccc(Cl)c2)cc(=O)o1 | <= 70% | 40 | 60 |
| Cc1cccc(/C=C/C(=O)Oc2cc(C)oc(=O)c2)c1 | 40% | 40 | 70 |
| Cc1ccc(/C=C/C(=O)Oc2cc(C)oc(=O)c2)cc1 | 30% | 10 | 70 |
| Cc1cc(OC(=O)/C=C/c2ccccc2)cc(=O)o1 | 30% | 20 | > 60 |
| Cc1cc(OC(=O)/C=C/c2ccccc2C)cc(=O)o1 | 80% | 20 | 70 |
| O=C(/C=C/c1ccccc1F)Oc1cc(CCc2ccccc2)oc(=O)c1 | 40% | 10 | 10 |
| O=C(/C=C/c1cccc(F)c1)Oc1cc(CCc2ccccc2)oc(=O)c1 | 30% | > 30 | 40 |
| O=C(/C=C/c1ccc(F)cc1)Oc1cc(CCc2ccccc2)oc(=O)c1 | 40% | 10 | 10 |
| O=C(/C=C/c1ccc(Cl)cc1)Oc1cc(CCc2ccccc2)oc(=O)c1 | 20% | > 30 | 10 |
| O=C(/C=C/c1cccc(Cl)c1)Oc1cc(CCc2ccccc2)oc(=O)c1 | 50% | 10 | 40 |
| O=C(/C=C/c1ccccc1Cl)Oc1cc(CCc2ccccc2)oc(=O)c1 | 30% | > 30 | 40 |
| Cc1cccc(/C=C/C(=O)Oc2cc(CCc3ccccc3)oc(=O)c2)c1 | 40% | 30 | 50 |
| Cc1ccc(/C=C/C(=O)Oc2cc(CCc3ccccc3)oc(=O)c2)cc1 | 30% | ≤ 10 | 50 |
| CC(C)c1ccc(/C=C/C(=O)Oc2cc(CCc3ccccc3)oc(=O)c2)cc1 | 10% | > 30 | 40 |
| O=C(/C=C/c1ccccc1)Oc1cc(CCc2ccccc2)oc(=O)c1 | 30% | 30 | 20 |
| Cc1ccccc1/C=C/C(=O)Oc1cc(CCc2ccccc2)oc(=O)c1 | > 60% | 40 | 50 |
| Cc1cc(O)cc(=O)o1 [4-HYDROXY-6-METHYLPYRAN-2-ONE] |  | 20 | ≤ 10 |
| COc1cc(CCc2ccccc2)oc(=O)c1 [DIHYDRO-5,6-DEHYDROKAWAIN] | 0% | 50 | 50 |

Reference: ChEMBL document CHEMBL3046618, “Syntheses and biological activities of pyranyl-substituted cinnamates” (Biosci Biotechnol Biochem, 2001)
